Test system: HeLa
Test: Antiproliferative activity against human HeLa cells assessed as inhibition of cell growth incubated for 24 hrs by MTT assay
Assay type: functional, cell-based
Procedure, shortened: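 Cells kept in DMEM with 10% FBS and 1% antibiotic-antimycotic at 37 °C and 5% CO2. Seeded at 8 × 10^3 cells per 100 μL and left 24 h, then exposed 24 h to 5, 10, 20, 50 or 100 μM. MTT at 0.5 mg/mL in HBSS was added for 2–4 h at 37 °C in the dark. Formazan was dissolved in DMSO, A570 was read, and IC50 was derived.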

Work on COc1cccc2c1C(=O)c1c(O)c3c(c(O)c1C2=O)C[C@@](O)(C(=O)CO)C[C@@H]3O[C@H]1C[C@H](N)[C@H](O)[C@H](C)O1 [DOXORUBICIN] yielded an IC50 of 32.2 µM.

Reference: ChEMBL document CHEMBL6083205, “A comprehensive apoptotic assessment of niloticin in cervical cancer cells: a tirucallane-type triterpenoid from Aphanamixis polystachya (Wall.) Parker” (RSC Med Chem, 2024)
